Measurements as given in ChEMBL document CHEMBL3098105, “7,7'-Diazaindirubin--a small molecule inhibitor of casein kinase 2 in vitro and in cells” (Bioorg Med Chem, 2014).
Active and inactive are the calls of the source. No cut-off for these calls is given here.

Assays:
[1] = biological target: CDK2/Cyclin A2 (Homo sapiens) (UniProt P24941+P20248); assay: Inhibition of CDK2/CycA (unknown origin) assessed as residual activity at 10 uM relative to control; assay type: protein-complex assay
[2] = biological target: Protein kinase C delta type (Homo sapiens) (UniProt Q05655); assay: Inhibition of human PKCdelta assessed as residual activity at 1 uM relative to control
[3] = biological target: MAP kinase-activated protein kinase 3 (Homo sapiens) (UniProt Q16644); assay: Inhibition of human MAPKAP-K3 assessed as residual activity at 1 uM relative to control
[4] = biological target: SRSF protein kinase 3 (Homo sapiens) (UniProt Q9UPE1); assay: Inhibition of human MSSK1 assessed as residual activity at 1 uM relative to control
[5] = biological target: Cyclin-dependent kinase 5/CDK5 activator 1 (Homo sapiens) (UniProt Q00535+Q15078); assay: Inhibition of CDK5/p35NCK (unknown origin) assessed as residual activity at 1 uM relative to control; assay type: protein-complex assay
[6] = biological target: Death-associated protein kinase 3 (Homo sapiens) (UniProt O43293); assay: Inhibition of human ZIPK assessed as residual activity at 1 uM relative to control
Chain of Death-associated protein kinase 3 (Homo sapiens) (O43293 whole entry, looked up): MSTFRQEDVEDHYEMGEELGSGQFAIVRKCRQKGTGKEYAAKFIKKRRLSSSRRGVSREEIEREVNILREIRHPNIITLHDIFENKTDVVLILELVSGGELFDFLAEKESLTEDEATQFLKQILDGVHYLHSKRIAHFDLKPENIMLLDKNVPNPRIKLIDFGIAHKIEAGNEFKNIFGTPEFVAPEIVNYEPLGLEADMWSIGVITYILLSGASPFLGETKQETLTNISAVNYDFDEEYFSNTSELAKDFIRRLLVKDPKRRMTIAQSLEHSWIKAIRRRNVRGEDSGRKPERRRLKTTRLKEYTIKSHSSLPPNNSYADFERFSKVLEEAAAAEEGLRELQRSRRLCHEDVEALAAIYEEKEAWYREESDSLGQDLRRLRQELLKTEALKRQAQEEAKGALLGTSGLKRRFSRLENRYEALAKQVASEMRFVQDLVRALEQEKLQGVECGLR

MCF7 [7] = assay: Induction of apoptosis in human MCF7 cells assessed as PARP cleavage at 1 uM after 24 hrs by Western blot analysis; assay type: functional, cell-based
Procedure, shortened: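 Cells were lysed in urea lysis buffer (6 M urea, NaF, Na3VO4, protease inhibitors). 20–40 µg protein was run on 10% SDS-PAGE and detected by ECL. Primary antibodies (pAkt S473, PARP, β-actin loading control) were used at 1:1000 overnight at 4 °C. DMSO was the vehicle control. For the pAkt blots, cells were treated for 2 h with Ly294002 as positive control.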

[8] = biological target: Tyrosine-protein kinase ABL2 (Homo sapiens) (UniProt P42684); assay: Inhibition of human Arg assessed as residual activity at 1 uM relative to control
[9] = biological target: Casein kinase II (Homo sapiens) (UniProt P67870+P68400+P19784); assay: Inhibition of CK2 in human MCF7 cells assessed as time of delay for GSK3beta phosphorylation at Ser9 at 1 uM by Western blot analysis; assay type: cell-based
Procedure, shortened: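 MCF7 cells were grown at 37 °C and 5% CO2 in DMEM with 10% heat-inactivated FBS and penicillin/streptomycin. Cells were exposed to 1 µM for the indicated times, with DMSO as the untreated control. Extracts were made in urea lysis buffer, and 20–40 µg protein was run on 10% SDS–PAGE. Blots were probed with primary antibodies (1:1000, overnight, 4 °C) and read by ECL, with β-actin as loading control.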

[10] = biological target: CDK3/Cyclin E (Homo sapiens) (UniProt P24864+Q00526); assay: Inhibition of human CDK3/cyclinE assessed as residual activity at 1 uM relative to control; assay type: protein-complex assay
[11] = biological target: Angiopoietin-1 receptor (Homo sapiens) (UniProt Q02763); assay: Inhibition of human Tie2 assessed as residual activity at 1 uM relative to control
BT-549 = assay: Antiproliferative activity against human BT549 cells after 3 days by sulforhodamine B assay; assay type: functional; details: BT-549, 72 h
Procedure, shortened: (§1)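 Tested in the NCI 60 cell line panel. GI50 is the concentration giving 50% inhibition of cell growth, and values are the mean of two series of tests.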

[12] = biological target: Tyrosine-protein kinase ABL1 (Homo sapiens) (UniProt P00519); assay: Inhibition of ABL1 (unknown origin) assessed as residual activity at 10 uM relative to control
[13] = biological target: Mitogen-activated protein kinase kinase kinase 9 (Homo sapiens) (UniProt P80192); assay: Inhibition of human MLK1 assessed as residual activity at 1 uM relative to control
Chain of Mitogen-activated protein kinase kinase kinase 9 (Homo sapiens) (P80192 whole entry, looked up): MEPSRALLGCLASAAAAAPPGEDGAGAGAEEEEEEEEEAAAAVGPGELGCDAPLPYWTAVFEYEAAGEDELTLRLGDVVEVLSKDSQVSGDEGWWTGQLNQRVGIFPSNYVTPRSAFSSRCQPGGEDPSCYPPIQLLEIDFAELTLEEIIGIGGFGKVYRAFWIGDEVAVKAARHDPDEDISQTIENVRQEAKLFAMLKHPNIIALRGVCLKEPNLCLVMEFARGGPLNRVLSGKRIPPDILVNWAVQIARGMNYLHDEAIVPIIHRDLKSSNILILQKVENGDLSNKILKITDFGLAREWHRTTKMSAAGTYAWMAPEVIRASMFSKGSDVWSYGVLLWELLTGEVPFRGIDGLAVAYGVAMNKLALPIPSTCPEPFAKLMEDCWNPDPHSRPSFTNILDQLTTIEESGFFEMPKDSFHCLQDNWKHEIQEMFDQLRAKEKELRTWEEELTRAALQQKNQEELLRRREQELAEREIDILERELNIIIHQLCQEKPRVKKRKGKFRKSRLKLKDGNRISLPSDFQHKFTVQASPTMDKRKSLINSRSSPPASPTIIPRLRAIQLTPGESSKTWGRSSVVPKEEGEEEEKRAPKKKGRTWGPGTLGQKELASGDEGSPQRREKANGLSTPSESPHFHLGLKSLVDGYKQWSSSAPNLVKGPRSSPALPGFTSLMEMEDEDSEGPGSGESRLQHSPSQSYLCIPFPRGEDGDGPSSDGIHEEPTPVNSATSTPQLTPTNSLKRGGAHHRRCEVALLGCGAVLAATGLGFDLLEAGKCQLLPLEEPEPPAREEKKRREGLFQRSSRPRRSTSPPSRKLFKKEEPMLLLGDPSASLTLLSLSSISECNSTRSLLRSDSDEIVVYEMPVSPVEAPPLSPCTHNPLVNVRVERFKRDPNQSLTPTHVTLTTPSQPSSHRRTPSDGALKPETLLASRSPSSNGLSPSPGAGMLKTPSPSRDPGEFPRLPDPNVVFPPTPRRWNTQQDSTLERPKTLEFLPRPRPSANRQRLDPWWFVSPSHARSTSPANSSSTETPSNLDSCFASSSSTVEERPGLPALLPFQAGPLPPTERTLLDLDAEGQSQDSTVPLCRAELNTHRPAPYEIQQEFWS

[14] = biological target: Serine/threonine-protein kinase 3 (Homo sapiens) (UniProt Q13188); assay: Inhibition of human MST2 assessed as residual activity at 1 uM relative to control
[15] = biological target: Ribosomal protein S6 kinase alpha-4 (Homo sapiens) (UniProt O75676); assay: Inhibition of human MSK2 assessed as residual activity at 1 uM relative to control
[16] = biological target: Serine/threonine-protein kinase STK11 (Homo sapiens) (UniProt Q15831); assay: Inhibition of human LKB1 assessed as residual activity at 1 uM relative to control
MCF7 [17] = assay: Cell cycle arrest in human MCF7 cells assessed as accumulation at S phase at 0.25 uM after 24 hrs using propidium iodide staining by FACS analysis (reference value: 18.59%); assay type: functional
[18] = biological target: Serine/threonine-protein kinase pim-2 (Homo sapiens) (UniProt Q9P1W9); assay: Inhibition of human Pim-2 assessed as residual activity at 1 uM relative to control
Chain of Serine/threonine-protein kinase pim-2 (Homo sapiens) (Q9P1W9 whole entry, looked up): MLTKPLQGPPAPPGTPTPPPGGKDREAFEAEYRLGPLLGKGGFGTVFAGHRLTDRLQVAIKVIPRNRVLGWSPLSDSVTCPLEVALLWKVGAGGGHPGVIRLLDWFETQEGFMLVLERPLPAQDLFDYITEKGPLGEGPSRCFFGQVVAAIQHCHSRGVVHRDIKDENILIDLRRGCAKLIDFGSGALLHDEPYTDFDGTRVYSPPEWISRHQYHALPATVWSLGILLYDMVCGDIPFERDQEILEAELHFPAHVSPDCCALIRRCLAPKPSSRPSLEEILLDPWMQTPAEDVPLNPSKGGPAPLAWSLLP

[19] = biological target: Inhibitor of nuclear factor kappa-B kinase subunit beta (Homo sapiens) (UniProt O14920); assay: Inhibition of human IKKbeta assessed as residual activity at 1 uM relative to control
[20] = biological target: Serine/threonine-protein kinase 4 (Homo sapiens) (UniProt Q13043); assay: Inhibition of human MST1 assessed as residual activity at 1 uM relative to control
[21] = biological target: Serine/threonine-protein kinase MRCK alpha (Homo sapiens) (UniProt Q5VT25); assay: Inhibition of human MRCKalpha assessed as residual activity at 1 uM relative to control
Chain of Serine/threonine-protein kinase MRCK alpha (Homo sapiens) (Q5VT25 whole entry): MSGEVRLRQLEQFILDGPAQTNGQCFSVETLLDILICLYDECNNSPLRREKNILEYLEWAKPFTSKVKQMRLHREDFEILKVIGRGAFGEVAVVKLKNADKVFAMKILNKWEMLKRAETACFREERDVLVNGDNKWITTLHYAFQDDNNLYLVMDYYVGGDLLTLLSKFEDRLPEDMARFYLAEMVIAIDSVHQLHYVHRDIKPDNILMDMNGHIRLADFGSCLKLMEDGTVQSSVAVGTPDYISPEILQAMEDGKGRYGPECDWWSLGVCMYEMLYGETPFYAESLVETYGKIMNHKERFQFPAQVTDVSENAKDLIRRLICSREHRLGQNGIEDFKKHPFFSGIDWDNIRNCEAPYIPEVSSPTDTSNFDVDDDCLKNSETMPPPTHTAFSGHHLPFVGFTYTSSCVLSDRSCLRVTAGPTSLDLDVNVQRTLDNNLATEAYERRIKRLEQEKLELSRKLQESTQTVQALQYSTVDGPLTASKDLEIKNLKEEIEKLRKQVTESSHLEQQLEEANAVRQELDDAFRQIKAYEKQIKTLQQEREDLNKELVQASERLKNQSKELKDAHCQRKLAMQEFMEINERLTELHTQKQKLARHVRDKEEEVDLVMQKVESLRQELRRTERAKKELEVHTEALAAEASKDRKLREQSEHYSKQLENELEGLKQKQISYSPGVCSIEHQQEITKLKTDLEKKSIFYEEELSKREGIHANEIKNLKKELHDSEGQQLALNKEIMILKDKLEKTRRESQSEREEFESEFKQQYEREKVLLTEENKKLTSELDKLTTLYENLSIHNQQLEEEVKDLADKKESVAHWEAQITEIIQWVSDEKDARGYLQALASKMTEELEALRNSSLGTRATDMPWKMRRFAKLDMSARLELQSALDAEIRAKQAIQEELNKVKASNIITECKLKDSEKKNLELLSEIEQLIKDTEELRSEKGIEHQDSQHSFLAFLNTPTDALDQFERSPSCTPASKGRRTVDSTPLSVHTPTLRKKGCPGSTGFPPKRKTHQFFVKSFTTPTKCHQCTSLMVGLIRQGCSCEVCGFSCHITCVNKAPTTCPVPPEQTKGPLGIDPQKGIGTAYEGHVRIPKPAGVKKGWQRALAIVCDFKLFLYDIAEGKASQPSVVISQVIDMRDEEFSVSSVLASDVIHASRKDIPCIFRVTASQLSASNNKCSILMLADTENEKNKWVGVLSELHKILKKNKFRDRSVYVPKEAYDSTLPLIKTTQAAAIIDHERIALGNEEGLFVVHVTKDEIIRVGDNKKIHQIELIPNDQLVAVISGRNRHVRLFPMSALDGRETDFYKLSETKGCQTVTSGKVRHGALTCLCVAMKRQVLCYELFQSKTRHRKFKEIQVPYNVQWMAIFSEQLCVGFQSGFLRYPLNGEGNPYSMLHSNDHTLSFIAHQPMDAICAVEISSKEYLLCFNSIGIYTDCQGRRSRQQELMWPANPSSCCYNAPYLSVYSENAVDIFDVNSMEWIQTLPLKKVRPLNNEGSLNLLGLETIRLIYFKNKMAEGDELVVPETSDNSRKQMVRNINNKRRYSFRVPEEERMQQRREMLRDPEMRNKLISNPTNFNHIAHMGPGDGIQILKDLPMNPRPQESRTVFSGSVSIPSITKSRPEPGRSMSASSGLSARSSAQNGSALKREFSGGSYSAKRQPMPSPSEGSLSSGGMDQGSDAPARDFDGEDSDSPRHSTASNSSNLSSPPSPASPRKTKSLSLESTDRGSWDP

[22] = biological target: Death-associated protein kinase 1 (Homo sapiens) (UniProt P53355); assay: Inhibition of human DAPK1 assessed as residual activity at 1 uM relative to control
Chain of Death-associated protein kinase 1 (Homo sapiens) (P53355 whole entry, looked up): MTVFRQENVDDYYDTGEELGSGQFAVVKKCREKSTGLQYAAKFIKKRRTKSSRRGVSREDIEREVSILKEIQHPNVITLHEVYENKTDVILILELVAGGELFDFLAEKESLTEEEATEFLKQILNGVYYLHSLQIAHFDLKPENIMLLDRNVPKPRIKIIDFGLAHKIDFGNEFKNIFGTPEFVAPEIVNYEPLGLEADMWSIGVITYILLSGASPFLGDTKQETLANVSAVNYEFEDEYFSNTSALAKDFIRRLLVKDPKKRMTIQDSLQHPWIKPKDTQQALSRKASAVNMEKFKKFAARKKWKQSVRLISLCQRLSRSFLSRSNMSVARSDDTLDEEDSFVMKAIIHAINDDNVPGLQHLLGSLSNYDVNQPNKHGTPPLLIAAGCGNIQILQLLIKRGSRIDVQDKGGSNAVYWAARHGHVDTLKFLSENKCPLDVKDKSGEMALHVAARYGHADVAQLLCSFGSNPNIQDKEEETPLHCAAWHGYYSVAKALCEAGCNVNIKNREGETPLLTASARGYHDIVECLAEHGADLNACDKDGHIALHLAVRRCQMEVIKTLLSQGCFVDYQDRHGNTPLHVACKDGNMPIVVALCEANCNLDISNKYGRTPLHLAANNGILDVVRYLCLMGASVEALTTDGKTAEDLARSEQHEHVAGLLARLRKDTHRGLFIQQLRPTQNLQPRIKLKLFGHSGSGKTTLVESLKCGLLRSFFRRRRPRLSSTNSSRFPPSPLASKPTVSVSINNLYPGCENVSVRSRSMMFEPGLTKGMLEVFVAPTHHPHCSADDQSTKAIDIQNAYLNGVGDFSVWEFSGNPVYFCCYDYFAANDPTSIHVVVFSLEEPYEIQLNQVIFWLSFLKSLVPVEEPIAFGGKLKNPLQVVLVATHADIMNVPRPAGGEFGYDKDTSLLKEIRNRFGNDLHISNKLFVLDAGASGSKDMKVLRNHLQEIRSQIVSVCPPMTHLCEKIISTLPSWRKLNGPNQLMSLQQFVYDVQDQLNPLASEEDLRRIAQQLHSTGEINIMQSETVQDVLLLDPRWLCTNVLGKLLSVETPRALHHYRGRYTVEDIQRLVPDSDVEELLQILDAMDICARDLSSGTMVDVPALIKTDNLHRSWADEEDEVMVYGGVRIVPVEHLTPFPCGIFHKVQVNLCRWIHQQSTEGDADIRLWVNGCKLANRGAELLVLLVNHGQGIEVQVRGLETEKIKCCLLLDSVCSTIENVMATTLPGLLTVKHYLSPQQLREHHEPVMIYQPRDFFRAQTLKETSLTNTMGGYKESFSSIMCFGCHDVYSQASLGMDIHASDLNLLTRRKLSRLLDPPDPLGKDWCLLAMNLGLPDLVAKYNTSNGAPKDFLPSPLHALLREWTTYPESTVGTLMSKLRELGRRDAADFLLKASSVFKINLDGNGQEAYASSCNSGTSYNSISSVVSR

[23] = biological target: Tyrosine-protein kinase BTK (Homo sapiens) (UniProt Q06187); assay: Inhibition of human BTK assessed as residual activity at 1 uM relative to control
[24] = biological target: Dual specificity tyrosine-phosphorylation-regulated kinase 2 (Homo sapiens) (UniProt Q92630); assay: Inhibition of human DYRK2 assessed as residual activity at 1 uM relative to control
[25] = biological target: Tyrosine-protein kinase Fer (Homo sapiens) (UniProt P16591); assay: Inhibition of human Fer assessed as residual activity at 1 uM relative to control
[26] = biological target: Glycogen synthase kinase-3 alpha (Homo sapiens) (UniProt P49840); assay: Inhibition of human GSK3alpha assessed as residual activity at 1 uM relative to control
IGROV-1 = assay: Antiproliferative activity against human IGROV1 cells after 3 days by sulforhodamine B assay; assay type: functional; details: IGROV-1, 72 h; procedure, shortened: as §1
[27] = biological target: Calcium/calmodulin-dependent protein kinase type 1D (Homo sapiens) (UniProt Q8IU85); assay: Inhibition of human CaMK1delta assessed as residual activity at 1 uM relative to control
[28] = biological target: Discoidin domain-containing receptor 2 (Homo sapiens) (UniProt Q16832); assay: Inhibition of human DDR2 assessed as residual activity at 1 uM relative to control
[29] = biological target: Tyrosine-protein kinase ZAP-70 (Homo sapiens) (UniProt P43403); assay: Inhibition of human ZAP-70 assessed as residual activity at 1 uM relative to control
[30] = biological target: Platelet-derived growth factor receptor alpha (Homo sapiens) (UniProt P16234); assay: Inhibition of PDGFR-alpha (unknown origin) assessed as residual activity at 10 uM relative to control

**Q.** For `O=C1Nc2ncccc2/C1=C1/Nc2ncccc2C1=O`, which Activity [1] is on record?
**A.** 106%

**Q.** What about the Activity [2] of the same compound?
**A.** 126%

**Q.** What about the Activity [3] of the same compound?
**A.** 98%

**Q.** And the Activity [4]?
**A.** 73%

**Q.** And the Activity [5]?
**A.** 106%

**Q.** And the Activity [6]?
**A.** 118%

**Q.** What about the Activity (MCF7 [7]) of the same compound?
**A.** Active

**Q.** What about the Activity [8] of the same compound?
**A.** 98%

**Q.** What about the TIME [9] of the same compound?
**A.** 0.5 h

**Q.** And the Activity [10]?
**A.** 74%

**Q.** And the Activity [11]?
**A.** 117%

**Q.** What about the GI50 (BT-549) of the same compound?
**A.** 1600 nM

**Q.** And the Activity [12]?
**A.** 92%

**Q.** And the Activity [13]?
**A.** 61%

**Q.** And the Activity [14]?
**A.** 105%

**Q.** And the Activity [15]?
**A.** 78%

**Q.** And the Activity [16]?
**A.** 104%

**Q.** What about the Activity (MCF7 [17]) of the same compound?
**A.** 18.57%

**Q.** What about the Activity [18] of the same compound?
**A.** 142%

**Q.** What about the Activity [19] of the same compound?
**A.** 110%

**Q.** And the Activity [20]?
**A.** 96%

**Q.** What about the Activity [21] of the same compound?
**A.** 119%

**Q.** What about the Activity [22] of the same compound?
**A.** 94%

**Q.** What about the Activity [23] of the same compound?
**A.** 140%

**Q.** And the Activity [24]?
**A.** 107%

**Q.** And the Activity [25]?
**A.** 102%

**Q.** What about the Activity [26] of the same compound?
**A.** 68%

**Q.** What about the GI50 (IGROV-1) of the same compound?
**A.** 577 nM

**Q.** What about the Activity [27] of the same compound?
**A.** 70%

**Q.** What about the Activity [28] of the same compound?
**A.** 119%

**Q.** What about the Activity [29] of the same compound?
**A.** 78%

**Q.** And the Activity [30]?
**A.** 88%
